Results from ChEMBL document CHEMBL1144020, “Development of prodrug 4-chloro-3-(5-methyl-3-{[4-(2-pyrrolidin-1-ylethoxy)phenyl]amino}-1,2,4-benzotriazin-7-yl)phenyl benzoate (TG100801): a topically administered therapeutic candidate in clinical trials for the treatment of age-related macular degeneration” (J Med Chem, 2008).

Experiments:
[1] = target: Vascular endothelial growth factor receptor 2 (Homo sapiens, UniProt P35968); test: Inhibition of VEGFR2
[2] = system: Mus musculus; test: Inhibition of FAK-Y861 phosphorylation in mouse at 5 mg/kg
[3] = target: Tyrosine-protein kinase Yes (Homo sapiens, UniProt P07947); test: Inhibition of YES
Sequence of Tyrosine-protein kinase Yes (P07947 whole entry): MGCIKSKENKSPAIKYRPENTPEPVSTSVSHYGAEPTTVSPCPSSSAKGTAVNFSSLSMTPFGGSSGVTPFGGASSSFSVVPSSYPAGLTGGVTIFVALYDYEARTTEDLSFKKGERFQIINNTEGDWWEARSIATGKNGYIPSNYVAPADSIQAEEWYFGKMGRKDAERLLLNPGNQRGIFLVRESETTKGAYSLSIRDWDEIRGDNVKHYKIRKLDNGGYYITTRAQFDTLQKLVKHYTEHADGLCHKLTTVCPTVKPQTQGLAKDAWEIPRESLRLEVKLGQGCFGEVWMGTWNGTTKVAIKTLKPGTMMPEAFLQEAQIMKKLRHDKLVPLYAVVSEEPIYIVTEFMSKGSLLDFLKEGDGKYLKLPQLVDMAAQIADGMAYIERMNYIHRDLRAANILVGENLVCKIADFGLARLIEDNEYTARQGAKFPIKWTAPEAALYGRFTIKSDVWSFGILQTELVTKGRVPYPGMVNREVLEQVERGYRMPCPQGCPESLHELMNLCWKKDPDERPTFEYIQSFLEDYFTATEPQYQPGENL

[4] = Cmax in C57BL/6 mouse cornea at 137 nM instilled per eye; type: ADME, organism-based; design: dose 137 nM, route ophthalmic; conditions: topical or ocular, 137 nM per eye
Method in brief: (§1)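 One 10 µL topical drop per eye (70 µg, 137 nmol; 0.7% w/v in 27% w/v PL90G aqueous formulation) to 20 male C57BL/6 mice. Composite sampling, N = 4 per time point at 0.5, 1, 3, 7 and 24 h. Cornea, retina and choroid/sclera eye cup were dissected and plasma taken at euthanasia. LC/MS/MS quantitation; Tmax and Cmax from measured levels; AUC by linear trapezoidal rule on mean data.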

[5] = Tmax in C57BL/6 mouse choroid/sclera at 137 nM instilled per eye; type: ADME, organism-based; conditions: topical or ocular, 137 nM per eye; method in brief: as §1
[6] = AUC (0 to 24 hrs) in C57BL/6 mouse choroid/sclera at 137 nM instilled per eye; type: ADME, organism-based; design: time < 24 hr, dose 137 nM, route ophthalmic; conditions: topical or ocular, 137 nM per eye; method in brief: as §1
[7] = system: Mus musculus; test: Reduction of VEGF-induced retinal leak in BALB/c mouse administered topically at 137 nM q.d; type: functional; design: scale not given: the % may be the effect or the level left
[8] = Antiproliferative activity against VEGF-stimulated human RMVEC cells after 48 hrs; type: functional, cell-based
Method in brief: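 Human retinal microvascular endothelial cells (~1.5 × 10³/well) were made quiescent for ~48 h in growth-factor-free medium with 10% FBS. Cells were pretreated ~60 min with compound (5–0.00229 or 2–0.00195 µM) in medium with 10% FBS and 50 µg/mL heparin. VEGF 50 ng/mL was added for 48 h at 37 °C/5% CO₂. XTT read at 492/690 nm; IC50 by nonlinear regression.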

[9] = Cmax in C57BL/6 mouse choroid/sclera at 137 nM instilled per eye; type: ADME, organism-based; design: dose 137 nM, route ophthalmic; conditions: topical or ocular, 137 nM per eye; method in brief: as §1
[10] = Half life in C57BL/6 mouse administered topically at 0.7% w/v thrice a day; type: ADME, organism-based; conditions: in vivo, topical or ocular
[11] = Tmax in C57BL/6 mouse retina at 137 nM instilled per eye; type: ADME, organism-based; conditions: topical or ocular, 137 nM per eye; method in brief: as §1
[12] = system: Mus musculus; test: Reduction of VEGF-induced retinal leak in BALB/c mouse administered topically at 137 nM thrice a day; type: functional; design: scale not given: the % may be the effect or the level left
[13] = AUC (0 to 24 hrs) in C57BL/6 mouse cornea at 137 nM instilled per eye; type: ADME, organism-based; design: dose 137 nM, time < 24 hr, route ophthalmic; conditions: topical or ocular, 137 nM per eye; method in brief: as §1
[14] = AUC (0 to 24 hrs) in C57BL/6 mouse retina at 137 nM instilled per eye; type: ADME, organism-based; design: time < 24 hr, dose 137 nM, route ophthalmic; conditions: topical or ocular, 137 nM per eye; method in brief: as §1
[15] = target: Proto-oncogene tyrosine-protein kinase Src (Homo sapiens, UniProt P12931); test: Inhibition of Src
Sequence of Proto-oncogene tyrosine-protein kinase Src (P12931 2-536 limits assumed): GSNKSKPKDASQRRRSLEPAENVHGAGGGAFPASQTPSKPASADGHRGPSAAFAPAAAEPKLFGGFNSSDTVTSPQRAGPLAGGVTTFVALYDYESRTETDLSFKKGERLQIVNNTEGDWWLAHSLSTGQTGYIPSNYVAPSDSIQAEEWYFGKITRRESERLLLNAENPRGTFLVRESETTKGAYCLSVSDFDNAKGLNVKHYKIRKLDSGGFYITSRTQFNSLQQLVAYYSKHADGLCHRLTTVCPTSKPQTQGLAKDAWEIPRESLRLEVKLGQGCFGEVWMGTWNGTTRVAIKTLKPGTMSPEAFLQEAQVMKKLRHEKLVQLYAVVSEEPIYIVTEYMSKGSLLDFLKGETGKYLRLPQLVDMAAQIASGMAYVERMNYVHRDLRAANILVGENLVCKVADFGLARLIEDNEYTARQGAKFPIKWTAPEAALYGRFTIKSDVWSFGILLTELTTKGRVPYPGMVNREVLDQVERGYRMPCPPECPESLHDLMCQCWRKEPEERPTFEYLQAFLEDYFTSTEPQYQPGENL

[16] = Stability at 120 degC after 1 hr; type: physicochemical
Method in brief: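 Prodrugs at 0.5% in 0.5% HPMC/5% dextrose, pH 6.7, in closed vials, autoclaved at 120 °C for 1 h. After cooling, percent remaining was assessed by reverse-phase HPLC with diode-array and ELSD detection.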

[17] = Cmax in C57BL/6 mouse retina at 137 nM instilled per eye; type: ADME, organism-based; design: dose 137 nM, route ophthalmic; conditions: topical or ocular, 137 nM per eye; method in brief: as §1
[18] = Cmax in C57BL/6 mouse plasma at 137 nM instilled per eye; type: ADME, organism-based; design: dose 137 nM, route ophthalmic; conditions: topical or ocular, 137 nM per eye; method in brief: as §1
[19] = Tmax in C57BL/6 mouse plasma at 137 nM instilled per eye; type: ADME, organism-based; conditions: topical or ocular, 137 nM per eye; method in brief: as §1
[20] = Tmax in C57BL/6 mouse cornea at 137 nM instilled per eye; type: ADME, organism-based; conditions: topical or ocular, 137 nM per eye; method in brief: as §1
[21] = Stability in Dutch-belted rabbit eye assessed as hydrolysis rate; type: ADME, tissue-based, Oryctolagus cuniculus
Method in brief: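 Two Dutch-Belted rabbit eyeballs were homogenized in 1× RIPA buffer. Prodrug (from 1 mg/mL DMSO stock) was added to a final 5 µg/mL and kept at 37 °C, sampled at 0, 0.25, 1, 2 and 6 h. Controls were prodrug in RIPA buffer for 120 min at 37 °C. Supernatants were analyzed by LC/MS/MS for prodrug and released parent phenol.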

Sequence of Vascular endothelial growth factor receptor 2 (P35968 whole entry): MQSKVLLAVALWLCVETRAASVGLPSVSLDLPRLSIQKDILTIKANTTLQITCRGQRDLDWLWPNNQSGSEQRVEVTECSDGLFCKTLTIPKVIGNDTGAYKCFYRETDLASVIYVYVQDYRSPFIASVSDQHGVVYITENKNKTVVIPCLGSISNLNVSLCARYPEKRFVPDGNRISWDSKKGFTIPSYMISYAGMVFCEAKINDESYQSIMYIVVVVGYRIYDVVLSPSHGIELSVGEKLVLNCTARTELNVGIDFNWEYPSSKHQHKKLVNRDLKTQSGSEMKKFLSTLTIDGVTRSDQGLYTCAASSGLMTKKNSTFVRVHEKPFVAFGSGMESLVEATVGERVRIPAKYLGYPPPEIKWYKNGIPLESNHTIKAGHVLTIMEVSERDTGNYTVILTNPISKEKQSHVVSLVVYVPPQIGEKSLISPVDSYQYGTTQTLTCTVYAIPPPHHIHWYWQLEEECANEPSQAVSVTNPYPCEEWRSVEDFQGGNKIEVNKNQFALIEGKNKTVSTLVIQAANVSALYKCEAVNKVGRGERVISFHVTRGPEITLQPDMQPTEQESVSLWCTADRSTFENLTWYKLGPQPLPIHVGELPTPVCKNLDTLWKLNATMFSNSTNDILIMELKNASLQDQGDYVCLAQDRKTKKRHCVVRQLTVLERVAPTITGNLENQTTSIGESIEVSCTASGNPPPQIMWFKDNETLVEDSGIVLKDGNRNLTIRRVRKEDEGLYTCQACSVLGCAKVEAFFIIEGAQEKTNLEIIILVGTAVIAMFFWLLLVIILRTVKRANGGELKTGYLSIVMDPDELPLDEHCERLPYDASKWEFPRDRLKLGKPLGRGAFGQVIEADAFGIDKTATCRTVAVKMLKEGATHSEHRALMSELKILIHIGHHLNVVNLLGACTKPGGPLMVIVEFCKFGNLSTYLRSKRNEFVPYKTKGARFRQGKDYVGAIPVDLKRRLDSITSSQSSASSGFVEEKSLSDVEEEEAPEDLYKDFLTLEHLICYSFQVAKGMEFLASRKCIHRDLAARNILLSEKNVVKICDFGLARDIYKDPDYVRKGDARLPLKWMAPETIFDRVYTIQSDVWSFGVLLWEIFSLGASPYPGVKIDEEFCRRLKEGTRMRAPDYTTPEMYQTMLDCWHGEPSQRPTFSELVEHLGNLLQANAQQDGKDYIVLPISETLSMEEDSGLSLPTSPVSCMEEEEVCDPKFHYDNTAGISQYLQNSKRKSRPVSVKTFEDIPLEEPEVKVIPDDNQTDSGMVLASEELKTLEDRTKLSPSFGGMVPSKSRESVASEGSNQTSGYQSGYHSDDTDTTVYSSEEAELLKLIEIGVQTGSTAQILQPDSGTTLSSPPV

In the case of Cc1cc(-c2ccccc2Cl)cc2nnc(Nc3ccc(OCCN4CCCC4)cc3)nc12, the IC50 [1] is reported as 1900 nM.
For Cc1cc(-c2cc(O)ccc2Cl)cc2nnc(Nc3ccc(OCCN4CCCC4)cc3)nc12, the inhibition in vivo at 5 mg/kg [2] was > 90%, the IC50 [3] was 0.3 nM and the Cmax at 0.137 µM [4] was 64 µM. It also gave a Tmax at 0.137 µM [5] of 30 min, an AUC(0-t) at 24 h, 0.137 µM [6] of 240 µg·h/mL and an Activity [7] of 60%. The IC50 [8] was 610 nM, the Cmax at 0.137 µM [9] was 23.4 µM and the half-life [10] was 30 min. It also gave a Tmax at 0.137 µM [11] of 30 min, an Activity [12] of 85% and an IC50 [1] of 2.2 nM. It also gave an AUC(0-t) at 24 h, 0.137 µM [13] of 560 µg·h/mL, an AUC(0-t) at 24 h, 0.137 µM [14] of 3200 ng·h/mL and an IC50 [15] of 1.8 nM. The Stability ([16]; 1 h) was “Stable”, the Cmax at 0.137 µM [17] was 3.6 µM and the Cmax at 0.137 µM [18] was 2 nM. It also gave a Tmax at 0.137 µM [19] of 6 h and a Tmax at 0.137 µM [20] of 30 min.
With Cc1cccc(C)c1C(=O)Oc1ccc(Cl)c(-c2cc(C)c3nc(Nc4ccc(OCCN5CCCC5)cc4)nnc3c2)c1 the Stability [21] was 1.1 ng/mL/h and the remaining at 1 h ([16]; read-out: Stability) was > 90%.
